Test results: the RNAGym collection of RNA variant scans (doi:10.1126/science.aae0568)
Fewer inactive variants are shown than the library holds.

B1: tRNA (parent)
chain: GUUCCGUUGGCGUAAUGGUAACGCGUCUCCCUCCUAAGGAGAAGACUGCGGGUUCGAGUCCCGUACGGAACG

Variants of: B1
Experiment: yeast fitness relative to wild type (ratio to wild type); higher = fitter; tRNA-Arg(CCU), competitive growth, 37 C, YPD
Procedure, shortened: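 Changes in genotype frequencies gave Darwinian fitness relative to wild type. Frequencies were read by 100-nucleotide paired-end sequencing of gene amplicons before and after pooled Saccharomyces cerevisiae strains, carrying tRNA-Arg(CCU) gene variants at the native locus, were competed in YPD at 37°C for 24 hours in six replicates. A genotype was kept only with ≥ 100 starting reads, and estimates < 0.5 were set to 0.5.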
In the case of C27G A45C G58C, the yeast fitness is reported as 0.644.
Variant C27U U28A A37G C49U A57C G58C has a yeast fitness of 0.683.
For C27G A40C C60U, the yeast fitness was ≤ 0.5.
Work on C27U A43U yielded a yeast fitness of 1.06.
For C27U C31G A40G, the yeast fitness was ≤ 0.5.
Work on C27G A69U yielded a yeast fitness of 0.738.
For U28C G67U, the yeast fitness was 0.914.
Variant C27G A65C A70C has a yeast fitness of 0.53.
U28G A43U gave a yeast fitness of 0.948.
Work on U26G C46A yielded a yeast fitness of 0.949.
With U28A A40U C61A G68A the yeast fitness was ≤ 0.5.
C27A C30G G41C C61G C62U A69U gave a yeast fitness of 0.557.
For U28G C29G C62A, the yeast fitness was 0.711.
For C27G U54C, the yeast fitness was ≤ 0.5.
For C27G C49A A70U, the yeast fitness was ≤ 0.5.
In the case of C27A C49U C61A, the yeast fitness is reported as ≤ 0.5.
In the case of C27G G44C U47C, the yeast fitness is reported as ≤ 0.5.
For U28C G41C C49A, the yeast fitness was ≤ 0.5.
With U28C G41C C49G the yeast fitness was ≤ 0.5.
In the case of U28A C55G C62U, the yeast fitness is reported as ≤ 0.5.
For U28A C34U A40U A45U C60A, the yeast fitness was 0.706.
Work on U28A C31A G44A yielded a yeast fitness of 0.568.
In the case of U26G A37U G51A, the yeast fitness is reported as ≤ 0.5.
Work on C27A C31G G50A yielded a yeast fitness of 0.661.
C27U C55U G67C gave a yeast fitness of 0.572.
In the case of U28C U32A G44A A57C, the yeast fitness is reported as ≤ 0.5.
C27G C61U gave a yeast fitness of 0.594.
In the case of C27A G41C A43C G48A C66U, the yeast fitness is reported as 0.546.
For C27G C31G A43C, the yeast fitness was 0.545.
For U26G G63C C66U, the yeast fitness was ≤ 0.5.
For U28C U32C C46G, the yeast fitness was 0.722.
U28C C29A A69U gave a yeast fitness of 0.559.
Work on U26C C61U yielded a yeast fitness of 0.956.
For C27A C31U, the yeast fitness was 0.941.
Work on C27U C33G C34G G44A G50A G52A yielded a yeast fitness of 0.558.
U28A G63A showed a yeast fitness of 0.849.
In the case of C27U A43G C46G A69C, the yeast fitness is reported as ≤ 0.5.
With U28C G39C G44C C46U the yeast fitness was ≤ 0.5.
For C27G C29G C30U, the yeast fitness was ≤ 0.5.
In the case of C27A C46A A69G, the yeast fitness is reported as 0.582.
In the case of C27U C29G C31A, the yeast fitness is reported as ≤ 0.5.
In the case of U28C A45U C55A C66A, the yeast fitness is reported as ≤ 0.5.
In the case of U26G G48A A57U, the yeast fitness is reported as 0.598.
C27A G44C showed a yeast fitness of 0.782.
C27A A57C C66U showed a yeast fitness of 0.538.
For U28G A70U, the yeast fitness was 0.842.
Work on U28C C49G yielded a yeast fitness of 0.909.
With C27U C33U A40C A57G C66U the yeast fitness was ≤ 0.5.
In the case of U26C G41C C61G A69C, the yeast fitness is reported as ≤ 0.5.
U28C G38C showed a yeast fitness of 0.579.
In the case of C27U G48A, the yeast fitness is reported as 1.1.
With U26C C30G G67C the yeast fitness was ≤ 0.5.
With U28C A36C U47A G58C G67U the yeast fitness was ≤ 0.5.
C27G A42U gave a yeast fitness of 0.721.
C27A G68C showed a yeast fitness of 0.893.
With U26G C66U the yeast fitness was 0.862.
With C27U C29U C55A G58A the yeast fitness was ≤ 0.5.
In the case of C27U G38C A57G A65C, the yeast fitness is reported as ≤ 0.5.
U28C A37C A40U showed a yeast fitness of 0.568.
With C27U U32C C46G the yeast fitness was 0.765.
For C27U C61U, the yeast fitness was 1.01.
In the case of C27G A36U U53A, the yeast fitness is reported as ≤ 0.5.
U26C U59C gave a yeast fitness of 0.793.
U26C U59A showed a yeast fitness of 0.882.
With C27A C61G C66U A69U the yeast fitness was ≤ 0.5.
Variant C27U U35G A40C A57C G67U has a yeast fitness of 0.612.
For C27G A40G G48A A57C U64A, the yeast fitness was ≤ 0.5.
With C27U A37U G67A the yeast fitness was ≤ 0.5.
In the case of U28C C33G G38A, the yeast fitness is reported as ≤ 0.5.
In the case of C27U U28G C31A G58C, the yeast fitness is reported as ≤ 0.5.
In the case of U28A C33G A36U A40G A70G, the yeast fitness is reported as ≤ 0.5.
For C27G U59C C66G, the yeast fitness was ≤ 0.5.
With C27U A45G U53C the yeast fitness was 0.544.
For C27G U28A C30G C31U C60A A70C, the yeast fitness was ≤ 0.5.
For C27G C30U G67A A70G, the yeast fitness was ≤ 0.5.
Variant U28C A37U A40U C49G A57U G68C A70G has a yeast fitness of 0.624.
For C27A G39C C55G A65U, the yeast fitness was ≤ 0.5.
With C27U C33A A37U A57G the yeast fitness was ≤ 0.5.
Variant C27U A42U A43U U47C has a yeast fitness of 0.577.
Work on U28C G51C yielded a yeast fitness of 0.502.
In the case of U28A U32C G39C, the yeast fitness is reported as 0.542.
With C27G U28A A65U the yeast fitness was ≤ 0.5.
For C27G C30A C34G A45G C62U A69G, the yeast fitness was ≤ 0.5.
For U28C A42C C60U, the yeast fitness was 0.589.
In the case of C27U G48C A57C, the yeast fitness is reported as ≤ 0.5.
With U26G C33G G50C the yeast fitness was ≤ 0.5.
For C27G C30G, the yeast fitness was ≤ 0.5.
With U28C G50U A65C the yeast fitness was ≤ 0.5.
For U26G C29A, the yeast fitness was 0.578.
For C27G C29A C61U, the yeast fitness was ≤ 0.5.
C27U G58A G63A gave a yeast fitness of 0.53.
For U28A A36U C61A A69U, the yeast fitness was ≤ 0.5.
Variant C27G A43G has a yeast fitness of 0.636.
With C27U G48A A65U the yeast fitness was 0.714.
Variant U28A U32G C55G has a yeast fitness of 0.505.
With C27G A36C G44A the yeast fitness was ≤ 0.5.
U28C C30U A69U showed a yeast fitness of 0.598.
For U28C A42G, the yeast fitness was 0.913.
Work on U26C C62A yielded a yeast fitness of 0.762.
For C27G U28G A36G U64C, the yeast fitness was ≤ 0.5.
For C27U A57G C60U, the yeast fitness was ≤ 0.5.
With U26G C46G C61U the yeast fitness was 0.824.
With C27A C31A G52A G58C the yeast fitness was ≤ 0.5.
Variant U26C C31U A43G G63A has a yeast fitness of 0.611.
With C27A A45U G52A the yeast fitness was ≤ 0.5.
U26C C46U G51A showed a yeast fitness of 0.64.
Work on U26C C46U C62U yielded a yeast fitness of 0.718.
Work on U26C C30G C34U C49U yielded a yeast fitness of 0.51.
In the case of U26G A37C G38A A42G G44C A45G C49U A65U, the yeast fitness is reported as ≤ 0.5.
For C27U G38C A40C A42C, the yeast fitness was ≤ 0.5.
For U28C G44C G56C, the yeast fitness was 0.7.
In the case of C27G U32G A42C C66U, the yeast fitness is reported as ≤ 0.5.
With U28C A40U C55A the yeast fitness was ≤ 0.5.
In the case of C27U C55A A69C, the yeast fitness is reported as 0.573.
For C27A G39C A57U A70U, the yeast fitness was ≤ 0.5.
For U28A U64C, the yeast fitness was 0.834.
Work on U26C C60G yielded a yeast fitness of 0.642.
In the case of C27A C31U C60G, the yeast fitness is reported as ≤ 0.5.
In the case of U28A C31U U32A G52A A57U C60U A65G G68A, the yeast fitness is reported as ≤ 0.5.
With U26C G68C the yeast fitness was 0.936.
For C27G A42U U53C, the yeast fitness was ≤ 0.5.
C27U A40C A57U gave a yeast fitness of 0.606.
With U28G A57U G63A the yeast fitness was 0.874.
U28A U53A gave a yeast fitness of 0.6.
U26C C61G G63A A69U gave a yeast fitness of 0.532.
In the case of C27U C34U A69U, the yeast fitness is reported as 0.528.
U28C C30A G39A C66U gave a yeast fitness of 0.594.
In the case of C27G U59G G68C, the yeast fitness is reported as 0.582.
Variant C27A G67A has a yeast fitness of 0.807.
For C27A G67U, the yeast fitness was 0.745.
For C27A G67C, the yeast fitness was 0.786.
In the case of U26G C27U G56A A65C, the yeast fitness is reported as ≤ 0.5.
In the case of U28C C31U G50C C55U C60G G63A C66U, the yeast fitness is reported as ≤ 0.5.
With C27U G50C the yeast fitness was 0.618.
With C27U A65C the yeast fitness was 1.02.
C27U A65G showed a yeast fitness of 0.975.
With C27G U47C A70U the yeast fitness was 0.545.
In the case of C27U U32C C55A, the yeast fitness is reported as ≤ 0.5.
With C27A C31G G44C the yeast fitness was ≤ 0.5.
Variant U28C A57C has a yeast fitness of 0.586.
For C27A A37C G52A U59A, the yeast fitness was ≤ 0.5.
With C27G C31G G68A the yeast fitness was ≤ 0.5.
Work on C27A A43C A69C yielded a yeast fitness of 0.748.
Work on U26G G51C yielded a yeast fitness of 0.588.
For U28A C30U A57G, the yeast fitness was 0.651.
For U28C C62G C66G, the yeast fitness was ≤ 0.5.
With C27U G44A the yeast fitness was 0.887.
Work on C27U U35C yielded a yeast fitness of 0.754.
U26C C34U gave a yeast fitness of 0.716.
For C27U G52C, the yeast fitness was 0.7.
With C27U G52A the yeast fitness was 0.7.
For U26G U28A A43G C49U C61U G67A, the yeast fitness was ≤ 0.5.
Variant U26G C30G has a yeast fitness of 0.6.
Work on C27U C31U C55U yielded a yeast fitness of 0.643.
In the case of C27U A40G G44A C62U, the yeast fitness is reported as ≤ 0.5.
C27U A40G G44A C62A showed a yeast fitness of 0.51.
For U26C C30G A45U U53A C62U G68C, the yeast fitness was ≤ 0.5.
Variant C27U A36G has a yeast fitness of 0.85.
For U28A C30U, the yeast fitness was 0.667.
Work on C27U G44C G58C yielded a yeast fitness of 0.655.
With C27G U28A C61U A65U A70U the yeast fitness was ≤ 0.5.
With C27A G39A A57G the yeast fitness was ≤ 0.5.
With U28A A69U the yeast fitness was 0.749.
In the case of C27G A42G A57G U59G, the yeast fitness is reported as ≤ 0.5.
With U28A U32C A43C A57C the yeast fitness was ≤ 0.5.
In the case of C27U A40G U64C, the yeast fitness is reported as 0.602.
In the case of C27U A40G U64A, the yeast fitness is reported as ≤ 0.5.
